Out of some 65,000 compounds screened, about 1,400 (2.2%) were called active. Many of the other results were omitted from the sample, so actives are more common in it than they were. Unmarked numbers belong to inactive results.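 How the source made its calls: active means growth inhibition at or above a cutoff equal to the mean over every tested compound plus 3 SD (cut at about 60% in these data); inactive means the rest.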

A short description of this assay: E. coli ΔtolC antibacterial growth inhibition – strain BW25113 ΔtolC::kan, 384-well, primary screen (AID 573). Conditions: E. coli BW25113 tolC mutant growth, OD615; stronger effect = higher value; screened at 10 µM (by protocol). The method in brief:
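Doses: one dose of 10 µM final / Material: E. coli BW25113 ΔtolC::kan, tolC deletion mutant strain / Buffer or medium: LB with kanamycin 50 µg/mL / Evaluation: percent growth inhibition / Detection: optical density read at 615 nm / Incubation: 37 °C, 20 h exposure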
Turning to `Cc1cccc(C(=O)Nc2ccc(CC(=O)O)cc2)c1`, the growth inhibition was -16%. The figure for `CCCc1cc(=O)[nH]c(SCc2ccc(C#N)cc2)n1` is 14.9%; for `Cc1cc(C)c(C#N)c(SCc2[nH]nc3c2C(c2ccccc2)C(C#N)=C(N)O3)n1` (centres undefined) it is 18.3%. As to `COc1ccc(CCNC(=O)c2cc3sccc3n2C)cc1OC`, the growth inhibition is 7.67%. `COc1ccc(OC)c2sc(NC(=O)C3COc4ccccc4O3)nc12` (centres undefined): the growth inhibition was 70.5% (active). The figure for `COc1cccc(NC(=O)CN(C)S(=O)(=O)c2ccc(C)cc2)c1` is 13.3%. On to `CC1(C)CC(=O)c2cc(OCC(=O)NCC3CCCO3)ccc2O1` (centres undefined), for which the growth inhibition was -5%. Turning to `CCN1CCN(C(=O)CN(C)S(=O)(=O)c2ccc(OC)cc2)CC1`, the growth inhibition was 8.07%. The same measure for `Cc1cc(C(F)(F)F)c(C#N)c(SCC(=O)NC2CC2)n1`: 16.2%; for `COc1ccc(-c2nnc(SC(=O)N3c4ccccc4Sc4ccccc43)o2)cc1`: 0.32%; for `Cc1ccc(C2(c3ccc(C)cc3)NC(=O)N(Cc3c(C)noc3C)C2=O)cc1`: 94.9% (active). `N#Cc1nc(COc2ccc(Cl)cc2)oc1N1CCCC1`: the growth inhibition is 7.84%. The same measure for `CC(=O)c1c(C)n([O-])c2ccccc2[n+]1=O`: 97.5% (active); for `Cc1cccc2nc(CNc3ccc(F)cc3)cn12`: 4.83%; for `O=C(NCc1cccs1)C1CCN(S(=O)(=O)c2ccc3c(c2)OCCO3)CC1`: -14.5%.

As for `COc1ccc(C(C(O)C(=O)c2c[nH]c3ccccc23)N2CCN(c3ccccc3)CC2)cc1` (centres undefined), the growth inhibition was 72.1% (active).

Regarding `CCOC(=O)N1CCN(C(=O)C2CCN(c3ncnc4c3sc3cccc(F)c34)CC2)CC1`, the growth inhibition is 32.2%.

In the case of `COCCNc1nc(-n2nc(C)cc2C)nc2sc3c(c12)CCCC3`, the growth inhibition is 94.3% (active).

Regarding `Clc1ccc(Cn2ncc3c(NCc4cccnc4)ncnc32)cc1`, the growth inhibition was 18.6%.

With `CC(C)CCNC(=O)CCNS(=O)(=O)c1ccc(Cl)cc1`, the growth inhibition was 7.04%. On to `COc1ccc(-c2nc(CS(=O)CC(=O)N3CCc4ccccc4C3)c(C)o2)cc1` (centres undefined), for which the growth inhibition was 3.93%.

With `Cc1nc(SCC(=O)Nc2cc(C)on2)c2c3c(sc2n1)CCCC3`, the growth inhibition is 12.3%.

For `COc1ccc2c(c1)OC(O)(C(F)(F)C(F)F)CC2=O` (centres undefined), the growth inhibition was 100% (active). The same measure for `c1ccc(Nc2nc(-c3ccncc3)cs2)nc1`: -16.7%; for `CCOc1ccc(S(=O)(=O)n2ccnc2)c2ccccc12`: 3.73%; for `CCOC(=O)C1Cn2c(nc3c(c2=O)C(C)(CC)Cc2ccccc2-3)S1` (centres undefined): 67.9% (active). As to `CCOC(=O)c1[nH]c2ccc(OC)cc2c1NC(=O)N1CCOCC1`, the growth inhibition is -1.42%. In the case of `Cc1ccc(S(=O)(=O)N2CC(=O)Nc3ccccc32)cc1C`, the growth inhibition was -6.32%. The figure for `CC(C)C(=O)N1CCN(c2nc(-c3ccccc3)c3c(c2C#N)CC(C)(C)OC3)CC1` is 4.78%. Regarding `CCCC(=O)NC(C)C(c1cccs1)N1CCN(c2ccccc2)CC1` (centres undefined), the growth inhibition was 1.14%.

For the compound `COc1ccc(S(=O)(=O)N2CCOCC2)cc1C(=O)Nc1nc2ccccc2s1`, the growth inhibition was -15.6%. On to `COc1ccccc1N1CCN(C(=O)c2cc(-c3ccc(Br)cc3)on2)CC1`, for which the growth inhibition was 63.8% (active). As for `O=C1CCCC2=C1C(c1cccs1)n1nc(SCc3ccccc3)nc1N2` (centres undefined), the growth inhibition is 87.2% (active). The same measure for `CCOC(=O)c1ccc(NC(=O)CS(=O)(=O)c2cn(CC)c3ccccc23)cc1`: 12.6%; for `CCSC1=C(C#N)C(=O)n2c1cc1c2CCCC1`: 11.6%; for `Cc1ncc(CC(=O)n2cc(C(=O)c3cc(Cl)ccc3O)cn2)s1`: 5.26%. As to `C=CCSc1nc2c(c(=O)[nH]1)C(C(C)C)C(C#N)=C(N)O2` (centres undefined), the growth inhibition was 0.15%. Turning to `O=c1c(-c2ccc3c(c2)OCCO3)c(C(F)(F)F)oc2cc(O)cc(O)c12`, the growth inhibition is 11.4%. In the case of `Cc1ccc(SCCN2C(=O)NC(C)(C)C2=O)cc1`, the growth inhibition is 13.1%. As to `COc1ccc(OC)c(S(=O)(=O)N(C)CC(=O)N2CCN(c3ccccc3)CC2)c1`, the growth inhibition was 8.54%. Turning to `CCOC(=O)CSc1nnc(-c2cccc(Br)c2)o1`, the growth inhibition is -4.64%. Regarding `COc1ccc(OC)c(CNC(=O)C2CCCN(c3nc4ccccc4o3)C2)c1` (centres undefined), the growth inhibition was 1.68%. As to `CNC(=O)c1c(NC(=O)c2ccc(S(=O)(=O)N3CCOCC3)cc2)sc2c1CCC2`, the growth inhibition was 10.9%. As for `COC(=O)c1ccc(NC(=O)CSc2nnc(CNc3ccc(OC)cc3)n2C)cc1`, the growth inhibition is 3.76%. Turning to `Cn1c(=O)[nH]c(=O)c2c1nc(N(CCO)Cc1ccccc1)n2Cc1ccccc1Cl`, the growth inhibition was 0.78%. In the case of `O=C(CC1Oc2ccccc2NC1=O)NCCCN1CCN(Cc2ccccc2)CC1` (centres undefined), the growth inhibition is -13.8%. Take `CCc1nnc(NS(=O)(=O)c2ccc(NS(=O)(=O)c3ccccc3)cc2)s1`: the growth inhibition is 19%. The figure for `CCCC(=O)N1c2ccccc2NC2=C(C(=O)CCC2)C1c1ccc(F)cc1` (centres undefined) is 55.5%. For the compound `O=C(Nc1ccc(-c2nnc(-c3ccccc3)o2)cc1)c1ccc(Br)o1`, the growth inhibition is -0.33%. The same measure for `Cc1cc(=O)[nH]c(=S)[nH]1`: -13.2%; for `N#Cc1nc(-c2ccc(OCc3ccccc3)cc2)oc1NCCCN1CCOCC1`: 96.3% (active). For `COc1cc(OC)cc(C(=O)Nc2ccc(-c3nc4ccccc4o3)c(O)c2)c1`, the growth inhibition is 19.7%.

For `O=C(Nc1ccc2c(c1)OCO2)C1CC(c2c(F)cccc2Cl)=NO1` (centres undefined), the growth inhibition is 18%.

On to `O=C(O)C1CC=CCC1C(=O)NCCc1ccccc1` (centres undefined), for which the growth inhibition is -21.4%. Take `CCOC(=O)C1=C(C)NC(C)=C(C(=O)OCC)C1C1=COCCO1`: the growth inhibition was 5.25%.

Take `CCOCC(=O)Nc1sc2c(c1C(=O)OCC)CCCC2`: the growth inhibition is 42.8%. In the case of `COc1cccc(NC(=O)C2CCCN2C(=O)OCc2ccccc2)c1` (centres undefined), the growth inhibition was -9.18%.

In the case of `CCn1c(SCC(=O)Nc2nc3ccc(OC)cc3s2)nnc1-c1ccoc1C`, the growth inhibition is 27.9%. The same measure for `CC(C)C(=O)N1c2ccccc2NC2=C(C(=O)CCC2)C1c1ccc(N(C)C)cc1` (centres undefined): -4.93%; for `CC1(C)Cc2ccccc2-c2nc(CN3CCOCC3)[nH]c(=O)c21`: 5.57%; for `CCOC(=O)c1cc2cc(-c3c(C(=O)OCC)oc4cc(O)cc(O)c4c3=O)ccc2o1`: 87.4% (active). The same measure for `C=CCn1c(SCc2nnc(-c3ccccc3)o2)nnc1C(O)c1ccccc1` (centres undefined): 0.17%. The figure for `CC(=O)Nc1ccc(-c2nn3c(C)nnc3s2)cc1C` is -9.56%; for `CCOC(=O)c1c(C)[nH]c(C)c1C(=O)CSc1nc(N)cc(N)n1` it is -1.68%. As to `CNC(=O)Nc1cc(C(C)(C)C)no1`, the growth inhibition is -22.1%. As to `Cc1ccc(OCC(=O)Nc2ccc(-c3nnc(-c4ccco4)o3)cc2)cc1`, the growth inhibition was -19.2%. The figure for `CC1CCCN(Cc2nc3c(c(=O)n(C)c(=O)n3C)n2CC(=O)c2ccccc2)C1` (centres undefined) is 13.4%. The figure for `Cc1ccc(C)c(S(=O)(=O)N2CC(=O)Nc3ccccc32)c1` is 17.8%. The figure for `O=C(Nc1ccccc1F)C1C2C=CC3(O2)C1C(=O)N(c1cccnc1)C3C(=O)NC1CCCCC1` (centres undefined) is -12.5%. For `COc1cccc(N(C(=O)c2ccn[nH]2)C2(C(=O)Nc3c(C)cccc3C)CCCCC2)c1`, the growth inhibition was 30.5%.

With `COc1ccc(CCNC(=O)c2ccco2)cc1`, the growth inhibition was -4.03%. For the compound `Cc1cc(C)nc(N2CCN(c3ncnc4c3oc3ccccc34)CC2)n1`, the growth inhibition is -15.7%.

For the compound `CCCCC(=O)N(c1ccc(OC)cc1)C1C=CS(=O)(=O)C1` (centres undefined), the growth inhibition was -9.87%. The figure for `COc1ccc(CC(=O)Nc2ccc(-c3nnc(-c4ccccc4)o3)cc2)cc1` is -6.58%; for `CCN1CCCC1CNc1ncnc2c1[nH]c1ccc(F)cc12` (centres undefined) it is 3.38%; for `Cc1nc2c(c(=O)n1Cc1ccco1)c1nc3ccccc3nc1n2Cc1ccccc1` it is 14.7%. The figure for `CN(C)[C@@H]1C(=O)C(C(N)=O)=C(O)[C@@]2(O)C(=O)C3=C(O)c4c(O)ccc(Cl)c4[C@@H](O)[C@H]3C[C@@H]12` is 100% (active).

Regarding `Nc1nonc1-c1nc2ccccc2n1Cc1ccc(F)cc1`, the growth inhibition is -8.77%. The same measure for `CC1=CC(C)(C)N(C(=O)CSc2nnc(-c3ccccc3)o2)c2ccc(C)cc21`: 65.4% (active); for `COC(=O)COc1ccc(S(=O)(=O)Nc2ccc(NC(C)=O)cc2)cc1`: -1.6%. The figure for `COc1c(F)c(F)c(-c2csc(N)n2)c(F)c1F` is 9.92%; for `CC(=O)N1C(=O)C2(Nc3ccccc3N2)c2ccccc21` it is -14%; for `CCCC(C(=O)N1CCOCC1)N1C(=O)C2C3C=CC(C3)C2C1=O` (centres undefined) it is -13.1%. The same measure for `Cc1c(C(=O)N2CCOCC2)[nH]c2ccc(OCc3ccccc3)cc12`: 1.84%; for `O=C(Nc1ccccc1N1CCCCC1)c1cccc(F)c1`: 100% (active); for `Cc1nnc(SCC(=O)NCCOc2ccc(Cl)cc2)n1-c1ccccc1`: -1.57%. As for `Cc1ccccc1-c1nc(CS(=O)(=O)CC(=O)N2CCc3ccccc3C2)c(C)o1`, the growth inhibition was 63% (active). With `COCCNC(=O)c1ccccc1-c1nc(-c2ccccc2Cl)no1`, the growth inhibition was 1.03%. Turning to `CCc1nnc(NC(=O)C2CCCN2S(=O)(=O)c2ccccc2)s1` (centres undefined), the growth inhibition was 3.73%. Turning to `COc1c(Br)cc2c(C)c(C(=O)N3CCOCC3)oc2c1Br`, the growth inhibition was 0.15%.

Consider `O=C(NCCCCO)C(F)(F)C(F)(F)C(F)(F)C(=O)NCCCCO`, for which the growth inhibition is -11%.

Take `N#Cc1nc(Cc2ccccc2)oc1NCCc1ccccc1`: the growth inhibition was 74.2% (active). The figure for `CCCn1c(=NC(C)=O)c(C(=O)OCC)cc2c(=O)n3ccccc3nc21` is -3.58%. The same measure for `COc1ccc(OC)c2c(N)c(C#N)c(C(F)(F)C(F)(F)F)nc12`: 2.98%; for `O=C(Nc1ccc(Cl)cn1)Nc1cccs1`: 6.13%; for `C=CCn1c(N)c(C(=O)OCC(C)C)c2nc3ccccc3nc21`: 30.8%. The same measure for `Clc1cccc(-c2nc3nc4ccccc4nc3n2Cc2ccco2)c1`: 68% (active).

For `Cc1cc(Nc2ccccc2)n(C(=O)c2ccc(N)cc2)n1`, the growth inhibition is 25.2%.

`CCN(CC(=O)NC(C)C)C(=O)CCNC(=O)c1ccc(Cl)cc1`: the growth inhibition is -4.01%.

These data come from PubChem BioAssay AID573 (SRMLSC, 2007).
